# Measurements published in ChEMBL document CHEMBL3286182, “4-aminoquinolone piperidine amides: noncovalent inhibitors of DprE1 with long residence time and potent antimycobacterial activity” (J Med Chem, 2014).
# Calls of active or inactive are those of the source. The rule behind the calls is not given here.
# Experiments:
# Escherichia coli [1] = assay: Antimicrobial activity against Escherichia coli ARC523 at 100 uM; format: functional, organism-based
# Outline: (§1)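 Nonmycobacterial panel of Candida albicans, Gram-negative and Gram-positive pathogens.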
# [2] = tested on: Mycobacterium tuberculosis; assay: Antimycobacterial activity against Mycobacterium tuberculosis H37Rv at >MIC after 21 to 28 days; format: functional
# [3] = Intrinsic clearance in human liver microsomes at 1 uM up to 30 mins by LC-MS/MS analysis; format: ADME; settings: read-out: CLH
# [4] = AUC (0 to infinity) in Wistar rat at 2 mg/kg, iv; format: ADME, organism-based; design: dose 2 mg/kg, route intravenous, time infinity; settings: plasma
# Outline: (§2)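 Male Wistar rats given a single dose, 2 mg/kg intravenously or 10 mg/kg orally. Plasma concentration followed over time, n = 2 per compound. Parameters taken from the plasma curves: C0 (iv), Cmax (oral), AUC0−∞, elimination half-life, plasma clearance, Vss and oral bioavailability.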
# Klebsiella pneumoniae = assay: Antimicrobial activity against Klebsiella pneumoniae ARC1865 at 100 uM; format: functional, organism-based; outline: as §1
# [5] = tested on: Mycolicibacterium smegmatis; assay: Antimicrobial activity against Mycobacterium smegmatis mc2155 at 100 uM; format: functional, organism-based; settings: str. MC2 155
# Pseudomonas aeruginosa [6] = assay: Antimicrobial activity against Pseudomonas aeruginosa ARC545 at 100 uM; format: functional, organism-based; outline: as §1
# Streptococcus pneumoniae = assay: Antimicrobial activity against Streptococcus pneumoniae ARC548 at 100 uM; format: functional, organism-based; outline: as §1
# [7] = tested on: Mycolicibacterium smegmatis; assay: Antimicrobial activity against Mycobacterium smegmatis ATCC 607 at 100 uM; format: functional, organism-based
# [8] = tested on: Mycobacterium tuberculosis; assay: Bactericidal activity against Mycobacterium tuberculosis H37Rv after 7 days relative to control; format: functional
# [9] = Elimination half life in Wistar rat at 2 mg/kg, iv; format: ADME, organism-based; design: dose 2 mg/kg, route intravenous; settings: in vivo, read-out: beta t1/2 (converted); outline: as §2
# [10] = biological target: Voltage-gated inwardly rectifying potassium channel KCNH2 (Homo sapiens, UniProt Q12809); assay: Inhibition of human ERG by medium-throughput electrophysiology
# Voltage-gated inwardly rectifying potassium channel KCNH2, sequence (Q12809 whole entry): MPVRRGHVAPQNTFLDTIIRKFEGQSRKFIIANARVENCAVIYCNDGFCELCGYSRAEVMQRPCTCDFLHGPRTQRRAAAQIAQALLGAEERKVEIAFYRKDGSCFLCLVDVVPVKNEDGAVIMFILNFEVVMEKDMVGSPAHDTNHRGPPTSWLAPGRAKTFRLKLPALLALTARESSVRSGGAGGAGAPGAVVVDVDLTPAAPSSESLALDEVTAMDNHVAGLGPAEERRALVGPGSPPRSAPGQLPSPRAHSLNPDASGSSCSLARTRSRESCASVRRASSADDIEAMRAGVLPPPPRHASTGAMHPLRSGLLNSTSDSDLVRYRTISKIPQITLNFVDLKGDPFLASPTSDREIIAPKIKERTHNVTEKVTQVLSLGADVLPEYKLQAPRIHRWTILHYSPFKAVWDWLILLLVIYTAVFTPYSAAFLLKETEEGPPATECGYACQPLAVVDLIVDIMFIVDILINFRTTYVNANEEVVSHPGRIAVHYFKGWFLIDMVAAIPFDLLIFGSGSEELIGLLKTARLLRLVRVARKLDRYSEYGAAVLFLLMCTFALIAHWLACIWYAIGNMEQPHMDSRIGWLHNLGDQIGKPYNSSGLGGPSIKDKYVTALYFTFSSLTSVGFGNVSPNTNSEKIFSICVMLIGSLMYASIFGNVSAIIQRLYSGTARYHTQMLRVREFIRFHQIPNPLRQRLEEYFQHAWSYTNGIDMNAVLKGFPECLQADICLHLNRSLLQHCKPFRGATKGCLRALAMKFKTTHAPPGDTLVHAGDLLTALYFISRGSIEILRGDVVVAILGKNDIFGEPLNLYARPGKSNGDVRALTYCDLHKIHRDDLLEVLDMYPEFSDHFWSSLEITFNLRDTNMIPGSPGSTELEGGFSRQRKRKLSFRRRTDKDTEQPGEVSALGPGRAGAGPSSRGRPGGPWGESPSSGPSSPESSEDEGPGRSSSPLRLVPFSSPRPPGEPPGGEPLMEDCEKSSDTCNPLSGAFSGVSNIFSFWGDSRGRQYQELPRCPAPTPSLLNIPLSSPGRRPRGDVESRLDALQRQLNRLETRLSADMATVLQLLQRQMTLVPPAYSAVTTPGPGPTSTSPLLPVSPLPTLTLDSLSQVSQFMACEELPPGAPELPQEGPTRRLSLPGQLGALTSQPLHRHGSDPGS
# [11] = Initial plasma concentration in Wistar rat at 2 mg/kg, iv; format: ADME, organism-based; design: dose 2 mg/kg, route intravenous; outline: as §2
# [12] = Inhibition of Mycobacterium smegmatis DprE1 Y321H mutant using farnesylphosphoryl-beta-D-ribofuranose as substrate assessed as conversion of amplex red to resorufin after 30 mins; design: species or system Mycolicibacterium smegmatis
# Outline: (§3)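 Recombinant M. smegmatis DprE1 (thioredoxin-6His fusion), wild type or Y321H, 75 nM. Enzyme was preincubated 30 min in FAD assay mix: 50 mM glycylglycine pH 8.5, 200 mM potassium glutamate, 10 μM FAD, 0.002% Brij-35, 2% DMSO. Reaction was started with 300 μM farnesylphosphoryl-β-D-ribofuranose, 0.01 mg/mL HRP and 50 μM amplex red at 25 °C.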
# [13] = Clearance in Wistar rat at 2 mg/kg, iv; format: ADME, organism-based; design: dose 2 mg/kg, route intravenous; settings: in vivo; outline: as §2
# [14] = tested on: Mycolicibacterium smegmatis; assay: Binding affinity to Mycobacterium smegmatis recombinant DprE1 assessed as dissociation constant
# Outline: (§4)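 Progress curves (fluorescence vs time) recorded at several inhibitor concentrations with 75 nM Msm DprE1 in the FAD/HRP/Amplex Red coupled assay, pH 8.5, 25 °C. A single-step reversible slow-binding model was fitted globally, with vs and vi fitted per concentration and koff and Kiapp shared. Half-life and residence time were derived from koff.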
# [15] = tested on: Mycobacterium tuberculosis; assay: Antimycobacterial activity against Mycobacterium tuberculosis over expressing InhA after 5 days by standard microdilution method; format: functional; settings: 120 h
# [16] = Octanol-water partition coefficient, log D of the compound by shake-flask method; format: physicochemical
# Escherichia coli [17] = assay: Antimicrobial activity against Escherichia coli ARC524 at 100 uM; format: functional, organism-based; outline: as §1
# [18] = Elimination half life in Wistar rat at 10 mg/kg, po; format: ADME, organism-based; design: dose 10 mg/kg, route oral; settings: in vivo, read-out: beta t1/2 (converted); outline: as §2
# Staphylococcus aureus = assay: Antimicrobial activity against Staphylococcus aureus ARC517 at 100 uM; format: functional, organism-based; outline: as §1
# [19] = tested on: Mycobacterium tuberculosis; assay: Antimycobacterial activity against Mycobacterium tuberculosis over expressing PimA after 5 days by standard microdilution method; format: functional; settings: 120 h
# [20] = AUC (0 to infinity) in Wistar rat at 10 mg/kg, po; format: ADME, organism-based; design: time infinity, dose 10 mg/kg, route oral; settings: plasma; outline: as §2
# [21] = tested on: Mycolicibacterium smegmatis; assay: Ratio of IC50 for Mycobacterium smegmatis DprE1 Y321H mutant to IC50 for Mycobacterium smegmatis recombinant wild type DprE1; outline: as §3
# [22] = Oral bioavailability in Wistar rat at 10 mg/kg; format: ADME, organism-based; settings: in vivo; outline: as §2
# [23] = tested on: Mycobacterium tuberculosis; assay: Antimycobacterial activity against Mycobacterium tuberculosis over expressing TopA after 5 days by standard microdilution method; format: functional; settings: 120 h
# [24] = Solubility of the compound in 0.1 M phosphate buffer at pH 7.4 after 24 hrs by UV and MS analysis; format: physicochemical
# Haemophilus influenzae [25] = assay: Antimicrobial activity against Haemophilus influenzae ARC446 at 100 uM; format: functional, organism-based; outline: as §1
# [26] = tested on: Mycobacterium tuberculosis; assay: Antimycobacterial activity against Mycobacterium tuberculosis over expressing DprE1 after 5 days by standard microdilution method; format: functional; settings: 120 h
# [27] = Cytotoxicity against human A549 cells after 72 hrs by resazurin based fluorescence assay; format: cell-based; settings: read-out: MIC
# Outline: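 Cytotoxicity read as MMIC, the MIC on the A549 cell line.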
# [28] = tested on: Mycobacterium tuberculosis; assay: Bactericidal activity against Mycobacterium tuberculosis H37Rv after 3 days relative to control; format: functional
# [29] = tested on: Mycolicibacterium smegmatis; assay: Binding affinity to Mycobacterium smegmatis recombinant DprE1 assessed as half life; outline: as §4
# Pseudomonas aeruginosa [30] = assay: Antimicrobial activity against Pseudomonas aeruginosa ARC546 at 100 uM; format: functional, organism-based; outline: as §1
# [31] = Cmax in Wistar rat at 10 mg/kg, po; format: ADME, organism-based; design: dose 10 mg/kg, route oral; settings: in vivo; outline: as §2
# [32] = Permeability of the compound from basolateral to apical side in human Caco2 cells; format: ADME, cell-based; settings: Caco-2, read-out: permeability
# [33] = Volume of distribution at steady state in Wistar rat at 2 mg/kg, iv; format: ADME, organism-based; design: dose 2 mg/kg, route intravenous; settings: in vivo, read-out: Vdss; outline: as §2
# [34] = Fraction unbound in human plasma at 20 uM after 18 hrs by equilibrium dialysis method; format: ADME, cell-free
# [35] = tested on: Mycobacterium tuberculosis; assay: Antimycobacterial activity against Mycobacterium tuberculosis H37Rv under hypoxic condition after 6 days by resazurin assay; format: functional; settings: 144 h
# [36] = tested on: Mycobacterium tuberculosis; assay: Antimycobacterial activity against Mycobacterium tuberculosis H37Rv after 5 days by standard microdilution method; format: functional; settings: 120 h
# [37] = tested on: Mycolicibacterium smegmatis; assay: Binding affinity to Mycobacterium smegmatis recombinant DprE1 assessed as residence time; outline: as §4
# Haemophilus influenzae [38] = assay: Antimicrobial activity against Haemophilus influenzae ARC158 at 100 uM; format: functional, organism-based; outline: as §1
# Candida albicans = assay: Antimicrobial activity against Candida albicans ARC527 at 100 uM; format: functional, organism-based; outline: as §1
# [39] = Intrinsic clearance in rat cryopreserved hepatocytes assessed per 10^6 cells at 1 uM up to 120 mins by LC-MS/MS analysis; format: ADME, cell-based, Hepatocyte; settings: read-out: CLH
# [40] = Inhibition of Mycobacterium smegmatis recombinant DprE1 using farnesylphosphoryl-beta-D-ribofuranose as substrate assessed as conversion of amplex red to resorufin after 30 mins; design: species or system Mycolicibacterium smegmatis
# Outline: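 Msm DprE1 (thioredoxin-6His fusion of Msm Rv3790) at 75 nM, preincubated 30 min with 10 μM FAD. Buffer: 50 mM glycylglycine pH 8.5, 200 mM potassium glutamate, 0.002% Brij-35, 2% DMSO, 25 °C. Started with 300 μM farnesylphosphoryl-β-D-ribofuranose, 0.01 mg/mL HRP and 50 μM Amplex Red.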
# [41] = Permeability of the compound from apical to basolateral side in human Caco2 cells; format: ADME, cell-based; settings: Caco-2, read-out: permeability
structure (smiles),measurement,setting,value
Cn1ncc(C(=O)N2CCC(Nc3cc(=O)[nH]c4cc(F)c(F)cc34)CC2)c1Cl,Activity,Escherichia coli [1],inactive
same,MBC,[2],0.8 µM
same,microsomal CLint at 1 µM,[3],12.5 µL/min/mg
same,AUC(0-inf),[4],1.2 µM·h
same,Activity,Klebsiella pneumoniae,inactive
same,Activity,[5],inactive
same,Activity,Pseudomonas aeruginosa [6],inactive
same,Activity,Streptococcus pneumoniae,inactive
same,Activity,[7],inactive
same,LCK,[8],4
same,half-life,[9],0.5 h
same,IC50,[10],> 100 µM
same,C0,[11],4900 nM
same,IC50,[12],> 10 µM
same,clearance,[13],34.4 mL/min/kg
same,Kdiss,[14],0.00011 s⁻¹
same,MIC,[15],0.4 µM
same,logD,[16],2.2
same,Activity,Escherichia coli [17],inactive
same,half-life,[18],1.1 h
same,Activity,Staphylococcus aureus,inactive
same,MIC,[19],0.4 µM
same,AUC(0-inf),[20],0.04 µM·h
same,fold change (FC),[21],> 143
same,bioavailability,[22],0.3%
same,MIC,[23],0.4 µM
same,solubility at 24 h,[24],26 µM
same,Activity,Haemophilus influenzae [25],inactive
same,MIC,[26],> 50 µM
same,MCC at 72 h,[27],> 100 µM
same,LCK,[28],3
same,T1/2,[29],1.75 h
same,Activity,Pseudomonas aeruginosa [30],inactive
same,Cmax,[31],20 nM
same,Papp B→A,[32],11 ×10⁻⁶ cm/s
same,Vd,[33],0.9 L/kg
same,"fraction unbound at 18 h, 20 µM",[34],0.4
same,IC80,[35],> 100 µM
same,MIC,[36],0.4 µM
same,TIME,[37],2.53 h
same,Activity,Haemophilus influenzae [38],inactive
same,Activity,Candida albicans,inactive
same,hepatocyte CLint at 1 µM,[39],2.4 µL/min/1e6 cells
same,IC50,[40],0.006 µM
same,Papp A→B,[41],0.2 ×10⁻⁶ cm/s
